Bioassay records deposited in PubChem by The Scripps Research Institute Molecular Screening Center.
CHO parental Ca – signal in parental CHO cells, OX1R antagonist counter-screen; AID 463079; parental CHO-K1, ATP-induced calcium, Fluo-8 fluorescence; inhibition, % at 5.6 µM; hit rate 0.63% among 330,000;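 active means inhibition above that plate's mean sample inhibition plus 3 SD, cut at about 26% in these data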;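 further: 0% = ATP-challenged DMSO wells and 100% = DMSO wells without ATP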
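material = parental CHO cells | also added = ATP as calcium-mobilizing challenge | dosing = single point at 5.6 µM | detection = intracellular calcium via Fluo-8 no-wash fluorescent dye | read-out = % inhibition | benchmarks = low control ATP plus DMSO, high control DMSO only | repeats = one well per compound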
TAAR1 ag – agonists of human TAAR1 | Q96RJ0 | CHO RD-HGA16 TAAR1, Fluo-8 calcium fluorescence; vehicle wells 0%, saturating PEA agonist 100% | activation, % at 3 µM | hit rate 0.99% among 360,000 | AID 624467;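 active means activation above the mean activation of all test compounds in the run plus 3 SD, cut at about 38% in these data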
Target sequence (Q96RJ0 whole entry, looked up): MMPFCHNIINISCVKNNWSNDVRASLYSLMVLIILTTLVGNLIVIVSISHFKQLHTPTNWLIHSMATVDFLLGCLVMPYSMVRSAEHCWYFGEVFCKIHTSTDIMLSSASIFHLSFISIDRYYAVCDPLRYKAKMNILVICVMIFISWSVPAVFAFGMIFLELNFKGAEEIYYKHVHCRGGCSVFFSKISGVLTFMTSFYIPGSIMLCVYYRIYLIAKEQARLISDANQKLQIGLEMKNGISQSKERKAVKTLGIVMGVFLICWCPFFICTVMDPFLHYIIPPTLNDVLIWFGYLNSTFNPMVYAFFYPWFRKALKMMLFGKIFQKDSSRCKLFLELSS
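Assay system: CHO-derived RD-HGA16 cells with stable Gα16 and human TAAR1; timing: 17-24 h seeding, 75 min 37 °C dye, 30 min RT; read-out: % activation from peak over basal fluorescence ratio, DMSO-to-PEA scaled; measured by: kinetic Fluo-8 calcium fluorescence; benchmarks: low control DMSO, high control PEA (EC100); doses: 3 µM single concentration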
OX1R antag-1 – OX1R (human) antagonism; O43613; OX1R-expressing cells, FRET antagonist read-out; inhibition, % at 6.6 µM; hit rate 1.8% among 330,000; AID 485270; in the data active means inhibition mostly above about 38%, no sharp cut-off; inactive means mostly below about 40%;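 further: 0% = agonist challenge alone and 100% = reference antagonist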
TAAR1 antag – human TAAR1 antagonism; inhibition, % at 3 µM; Q96RJ0; CHO RD-HGA16 TAAR1, Fluo-8 calcium fluorescence, antagonist; hit rate 1.5% among 360,000;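 active means inhibition above a per-plate cutoff, the mean inhibition of test compounds on that plate plus 3 SD, cut at about 49% in these data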;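 further: 0% = DMSO plus EC80 beta-PEA response and 100% = DMSO alone without agonist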
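Material: RD-HGA16 CHO cells with stable hTAAR1 and Gα16; Dosing: single nominal final test compound concentration of 3 µM; Schedule: seeding 17-24 h prior, 75-min 37 °C, 30-min RT dye loading; Detection: kinetic Fluo-8 calcium fluorescence measurement; Measure: % inhibition from peak post-agonist over basal fluorescence ratio; Benchmarks: vehicle and agonist controls.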
OX1R antag-2 – human HCRTR1 antagonism; O43613; hit rate 0.43% among 330,000; AID 434989; CHO/OX1R cells, Fluo-8 calcium fluorescence, orexin A; inhibition, % at 5 µM;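 active means inhibition above its plate's threshold, mean inhibition of all tested compounds on the plate plus 3 SD, cut at about 37% in these data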;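 further: 0% = orexin A challenge wells and 100% = SB-334867-A antagonist wells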
GPR7 antagonist – blocks human GPR7 receptor signaling | P48145 | GPR7-expressing cells, fluorescence antagonist assay | inhibition, % at 4.4 µM | hit rate 1.1% among 290,000; in the data active means inhibition above about 16%, passing the limit was not always enough;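 further: cells stimulated with the agonist NPW; 0% = agonist with vehicle and 100% = vehicle without agonist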
Target sequence (P48145 whole entry, looked up): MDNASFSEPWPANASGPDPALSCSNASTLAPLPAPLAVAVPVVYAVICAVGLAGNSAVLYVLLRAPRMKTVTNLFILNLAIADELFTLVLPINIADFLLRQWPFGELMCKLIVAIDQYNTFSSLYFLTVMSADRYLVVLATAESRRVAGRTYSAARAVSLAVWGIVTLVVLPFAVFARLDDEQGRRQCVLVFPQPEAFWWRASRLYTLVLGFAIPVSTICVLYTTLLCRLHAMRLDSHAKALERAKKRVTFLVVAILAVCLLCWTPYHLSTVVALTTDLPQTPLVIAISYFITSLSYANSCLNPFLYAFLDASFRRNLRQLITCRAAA
Numbers without * were called inactive. Most compounds without a hit are left out; they make up all but 4.5% or so of the library.

Screening Cc1c(C(=O)O)nn(-c2ccccc2)c(=O)c1C#N returned CHO parental Ca -2.7, TAAR1 ag 0.1, OX1R antag-1 59.5*, TAAR1 antag 4.9, OX1R antag-2 -6.4 and GPR7 antagonist -11.4.
`O=c1c2ccccc2c(C=Nc2ccc(S(=O)(=O)N3CCCCC3)cc2)c(O)n1-c1ccc(Cl)cn1` gave CHO parental Ca -9.1, TAAR1 ag 3.8, OX1R antag-1 4.0, TAAR1 antag -8.6, OX1R antag-2 -20.2 and GPR7 antagonist -7.8.
`COc1ccc(Nc2ccc(OC)cc2)cc1` gave CHO parental Ca -8.9, TAAR1 ag -0.3, OX1R antag-1 16.6, TAAR1 antag 5.0, OX1R antag-2 -13.3 and GPR7 antagonist -1.3.
Screening CCn1cc(C(=O)NC(C)C23CC4CC(CC(C4)C2)C3)cn1 (stereo unspecified) returned CHO parental Ca -12.5, TAAR1 ag -1.4, OX1R antag-1 -1.7, TAAR1 antag 5.1, OX1R antag-2 -20.2 and GPR7 antagonist 3.1.
For CC(=O)O[C@H]1C=C[C@@H](C#Cc2ccc(C(C)(C)C)cc2)O[C@@H]1COC(=O)Nc1ccccc1 the results were TAAR1 ag 0.1 and TAAR1 antag -1.9.
Screening S=C(NCCCCN(Cc1ccc(Cl)cc1)c1ccc(Br)cn1)NCCCc1cnc[nH]1 returned TAAR1 ag 38.0* and TAAR1 antag 31.0.
CC(C)(C)C(=O)/C=c1\[nH]c(=O)/c(=C\c2ccc(F)cc2)s1 was read as CHO parental Ca -20.0, TAAR1 ag 7.9, OX1R antag-1 24.9, TAAR1 antag 23.7, OX1R antag-2 -17.6 and GPR7 antagonist -6.1.
`CCNC(=O)N(C)C[C@H]1N[C@@](C)(C(=O)OC)[C@H]2C(=O)N(C)C(=O)[C@@H]12` gave CHO parental Ca -4.9, TAAR1 ag 4.4, OX1R antag-1 6.7, TAAR1 antag -24.2 and OX1R antag-2 14.3.
Screening COc1ccc(C)cc1NC(=O)C1CCN(S(=O)(=O)c2ccccc2)CC1 returned CHO parental Ca -7.2, TAAR1 ag 3.2, OX1R antag-1 9.0, TAAR1 antag -19.6, OX1R antag-2 -18.4 and GPR7 antagonist -14.9.
Screening CCN(CC)CCCNC(=O)CNC(=O)c1nn(-c2ccc(OC)cc2OC)c(=O)c2ccccc12 returned TAAR1 ag 1.2 and TAAR1 antag -5.7.
Screening CN1/C(=C\C(=O)c2cncc(Br)c2)C(C)(C)c2ccccc21 returned CHO parental Ca 38.6*, TAAR1 ag -0.2, OX1R antag-1 19.0, TAAR1 antag 0.2, OX1R antag-2 37.2 and GPR7 antagonist 8.5.
For COc1ccc(CNC(=O)COC(=O)c2cc(-c3cccs3)nc3ccccc23)cc1OC the results were CHO parental Ca -10.1, TAAR1 ag 16.4, OX1R antag-1 47.9*, TAAR1 antag 33.8, OX1R antag-2 10.3 and GPR7 antagonist 1.0.
Screening COc1ccc(C2CC3(CC(C)(C)NC(SC)=N3)Oc3cc(O)cc(C)c32)cc1 (stereo unspecified) returned CHO parental Ca -9.2, TAAR1 ag 50.9*, OX1R antag-1 -30.4, TAAR1 antag 5.3, OX1R antag-2 -4.2 and GPR7 antagonist 7.9.
`COc1cccc(CNC(=O)[C@H]2CCCN2C(=O)[C@H]2CCCN2S(=O)(=O)c2cccc(C)c2)c1` gave TAAR1 ag -0.7 and TAAR1 antag 3.2.
C[C@@H]1CN(C(=O)OC(C)(C)C)CCN1c1ccc(N2CCN(Cc3ccccc3)[C@@H](C)C2)c(C#N)c1 was read as TAAR1 ag -1.3 and TAAR1 antag -8.0.
For O=c1[nH]c2cc(C(F)(F)F)ccc2n1-c1cc(C(F)(F)F)ccc1O the results were CHO parental Ca 83.8*, TAAR1 ag 1.8, OX1R antag-1 22.1, TAAR1 antag -7.5 and OX1R antag-2 51.2*.
For CC1(O)C(=O)C2(C)C=CC1C1C(=O)N(c3ccccc3)C(=O)C12 (stereo unspecified) the results were TAAR1 ag 1.0 and TAAR1 antag -6.2.
`Cc1ccc(-n2nc(C(=O)O)c(C)c(C#N)c2=O)cc1Cl` gave CHO parental Ca -11.4, TAAR1 ag -1.2, OX1R antag-1 50.8*, TAAR1 antag -28.8, OX1R antag-2 -26.8 and GPR7 antagonist 6.3.
Cc1ccc(Cn2nnc(C(=O)Nc3cc(C)ccc3C)c2N)cc1 was read as CHO parental Ca 8.6, TAAR1 ag 47.5*, OX1R antag-1 -1.0, TAAR1 antag 34.3, OX1R antag-2 12.9 and GPR7 antagonist 13.4.
Screening Cc1nc2ccccc2cc1OCc1ccc(Cl)cc1 returned CHO parental Ca 50.0*, TAAR1 ag 23.3, OX1R antag-1 40.9*, TAAR1 antag 14.9, OX1R antag-2 0.4 and GPR7 antagonist 13.7.
O=C(Nc1cccc(Cl)c1)Nc1nc(-c2ccccc2)cs1 was read as CHO parental Ca 37.3*, TAAR1 ag 16.0, OX1R antag-1 45.8, TAAR1 antag -0.7, OX1R antag-2 33.6 and GPR7 antagonist -1.7.
O=C(CN1CCOCC1)NNC(=O)c1ccc([N+](=O)[O-])cc1 was read as CHO parental Ca -1.0, TAAR1 ag 1.9, OX1R antag-1 42.8*, TAAR1 antag -18.1, OX1R antag-2 -2.5 and GPR7 antagonist -20.2.
O=C(Nc1ccc(Cl)c(Cl)c1)c1ccc(Cl)c(Cl)c1 was read as CHO parental Ca 58.9*, TAAR1 ag 4.7, OX1R antag-1 91.7*, TAAR1 antag 37.1, OX1R antag-2 39.8* and GPR7 antagonist 13.9.
CCC(C)(C)n1nnnc1C(c1cc2ccc(OC)cc2[nH]c1=O)N1CCc2ccccc2C1 (stereo unspecified) was read as CHO parental Ca -10.2, TAAR1 ag 74.7*, OX1R antag-1 13.0, TAAR1 antag 3.0, OX1R antag-2 -13.1 and GPR7 antagonist -8.9.
For COC(=O)c1ccc(N2C(=O)CC(N3CCN(c4ccccc4)CC3)C2=O)cc1 (stereo unspecified) the results were CHO parental Ca -6.0, TAAR1 ag 0.7, OX1R antag-1 29.7, TAAR1 antag -16.8, OX1R antag-2 -17.3 and GPR7 antagonist 19.0*.
Screening CCOC(=O)N1CCN(c2nc(-c3cccc(OC)c3)cc(C(F)(F)F)n2)CC1 returned CHO parental Ca -8.8, TAAR1 ag 11.9, OX1R antag-1 16.6, TAAR1 antag 1.9, OX1R antag-2 -37.6 and GPR7 antagonist -4.2.
NC(N)=NS(=O)(=O)c1ccc(NC(=S)NC(=O)c2ccccc2)cc1 was read as CHO parental Ca -3.6, TAAR1 ag -1.0, OX1R antag-1 21.2, TAAR1 antag 1.9, OX1R antag-2 -5.7 and GPR7 antagonist 3.8.
For CCCC[n+]1c2ccccc2cc2ccccc21 the results were CHO parental Ca -15.3, TAAR1 ag -1.6, OX1R antag-1 47.9*, TAAR1 antag 0.5, OX1R antag-2 -12.0 and GPR7 antagonist 34.1.
Screening Nc1nc(NCc2ccc(Cl)cc2)nc(NCCO)c1[N+](=O)[O-] returned CHO parental Ca -25.1, TAAR1 ag 44.8*, OX1R antag-1 19.8, TAAR1 antag -29.9, OX1R antag-2 -29.8 and GPR7 antagonist -15.1.
